# Results from PubChem BioAssay AID623869 (Vanderbilt High Throughput Screening Facility, 2012).
# Out of some 2,100 compounds screened, about 75 (4%) were called active.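 Rule for the calls: active = calcium fluorescence trace judged by eye to show a response, as agonist, enhancer of the glutamate response, or inhibitor; inactive = trace judged by eye to show no response.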 Shown is part of a subset that was picked to be rich in actives.
# Target: Metabotropic glutamate receptor 8 (Rattus norvegicus) (UniProt P70579)
# Sequence (P70579 whole entry, looked up): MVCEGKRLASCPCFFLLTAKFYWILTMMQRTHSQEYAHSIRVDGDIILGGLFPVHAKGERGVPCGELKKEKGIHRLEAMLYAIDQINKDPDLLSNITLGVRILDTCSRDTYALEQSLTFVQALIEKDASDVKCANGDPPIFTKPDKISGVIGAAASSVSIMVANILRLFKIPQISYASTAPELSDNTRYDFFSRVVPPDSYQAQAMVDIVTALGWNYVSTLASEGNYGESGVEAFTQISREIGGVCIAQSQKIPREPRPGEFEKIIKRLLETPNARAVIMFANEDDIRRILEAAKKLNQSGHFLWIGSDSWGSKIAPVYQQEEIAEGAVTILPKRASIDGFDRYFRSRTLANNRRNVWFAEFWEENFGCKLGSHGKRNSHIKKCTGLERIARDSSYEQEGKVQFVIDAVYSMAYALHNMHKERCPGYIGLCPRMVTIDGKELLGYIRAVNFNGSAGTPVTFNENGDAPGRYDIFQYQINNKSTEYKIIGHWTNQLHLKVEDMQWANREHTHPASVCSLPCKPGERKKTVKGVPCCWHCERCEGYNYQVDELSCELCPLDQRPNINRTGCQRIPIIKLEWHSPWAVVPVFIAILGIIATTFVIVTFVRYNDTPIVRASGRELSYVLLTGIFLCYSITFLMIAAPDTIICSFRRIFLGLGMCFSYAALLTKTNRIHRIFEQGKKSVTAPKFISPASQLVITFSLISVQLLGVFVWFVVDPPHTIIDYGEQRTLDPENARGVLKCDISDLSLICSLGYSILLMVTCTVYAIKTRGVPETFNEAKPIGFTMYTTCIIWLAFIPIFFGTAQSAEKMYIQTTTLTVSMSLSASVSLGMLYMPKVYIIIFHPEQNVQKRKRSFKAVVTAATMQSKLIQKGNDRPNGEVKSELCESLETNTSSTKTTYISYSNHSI
# Experiment: rat mGlu8 modulation via Gqi9 calcium signal, confirmation, counter-screen for GIRK activator project, cell-based, HEK293 rmGlu8, Gqi9 chimera, Fluo-4 calcium (AID 623869)
# Conditions: HEK293 rmGlu8/Gqi9 calcium flux, Fluo-4 fluorescence; glutamate at EC20 added after compound
# Outline: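 system = HEK-293 cells stably expressing rat mGlu8, plus transient chimeric Gqi9 | measured by = Fluo-4 calcium fluorescence, 1 Hz | timing = compound pre-exposure 4 min, post-glutamate read 2 min | measure = F/F0 fluorescence traces judged visually for each well | medium = HEPES-buffered HBSS at pH 7.4 | doses = single compound addition from 20 µM solution, 0.2% DMSO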
row,Structure (SMILES),outcome
1,COC(=O)c1ccc(CSc2nnc(Nc3ccccc3OC)s2)o1,inactive; 0
2,CC(C)Sc1nc2c(c(=O)[nH]1)C(c1cccs1)C1=C(CC(C)(C)CC1=O)N2 (stereo not given),inactive; 0
3,Cc1ccc2c(Cl)cc(Cl)c(OCC(=O)NCc3ccco3)c2n1,inactive; 0
4,Cc1cccc(N=C2NC(=O)/C(=C/C=C/c3ccco3)S2)c1C,inactive; 0
5,Cc1cccc(NC(=S)NNC(=O)c2csc3c2CCCC3)c1,inactive; 0
6,C/C(=N\NC(=O)c1ccc(Cl)cc1)c1ccc(Br)s1,inactive; 0
7,Cc1ccc2c(c1)NC(=O)CC(c1ccccc1)=N2,active; 2
8,CC1Cc2ccccc2N1C(=S)NC(=O)c1ccc(Cl)cc1Cl (stereo not given),inactive; 0
9,CCOC(=O)c1ccccc1NC(=O)CSc1nnc(COc2ccccc2C)n1C,inactive; 0
10,Cc1ccc(/C=N/n2c(-c3cccs3)n[nH]c2=S)cc1,inactive; 0
11,O=C(NC(=S)N1CCN(c2ccc(Cl)cc2[N+](=O)[O-])CC1)c1cccs1,inactive; 0
12,COc1ccc(CN(CCC#N)C(=S)NC(=O)c2ccccc2)cc1,inactive; 0
13,CCCN1C(=O)/C(=C/c2ccc(C)s2)NC1=S,inactive; 0
14,COc1ccc(/C=C2\SC(=O)NC2=S)cc1OC,active; 2
15,CCC1CCCCN1C(=S)NC(=O)c1ccc([N+](=O)[O-])cc1 (stereo not given),inactive; 0
16,CC(C)(C)NC(=O)C(c1ccncc1)N(C(=O)c1csnn1)c1ccccc1 (stereo not given),active; -1
17,CC(=O)c1cccc(NC(=S)NC(=O)c2cccc(Cl)c2)c1,inactive; 0
18,CCOc1cc(-c2noc(-c3cccnc3)n2)ccc1OC,inactive; 0
19,O=C(CCc1ccccc1)NNC(=S)NC(=O)c1ccc(Cl)cc1,active; 1
20,CC(C)(C)C(=O)NC(=S)NNC(=O)c1sc2ccccc2c1Cl,active; 1
21,COc1ccc(NC(=O)C(=O)NNC(=O)c2cccs2)c(OC)c1,inactive; 0
22,CCCCCC(=O)NC(=S)NNC(=O)c1ccc([N+](=O)[O-])cc1,active; 1
23,CC12CC3CC(C)(C1)CC(C(=O)NC(=S)N1CCCCC1)(C3)C2,inactive; 0
24,CCCCOc1ccc(C(=O)NNC(=S)NC(=O)CC)cc1,inactive; 0

row,Structure (SMILES),outcome
1,O=C1CN(C(=O)CSc2nc3cc(Cl)ccc3c(=O)n2Cc2ccccc2)c2ccccc2N1,inactive; 0
2,Cc1ccc(-c2cc(-c3n[nH]c(=S)o3)c3ccccc3n2)cc1,inactive; 0
3,Cc1ccc(C)c(NC(=S)NNC(=O)c2cc3c(s2)CCC(C)C3)c1 (stereo not given),inactive; 0
4,CCOC(=O)C1=C(C)Nc2nnnn2C1c1ccccc1Cl (stereo not given),inactive; 0
5,Cc1ccc(C)c(NC(=S)NNC(=O)c2csc(C(C)C)c2)c1,inactive; 0
6,Cc1ccc(C(=O)N/N=C(/CC(=O)c2cccs2)C(F)(F)F)cc1,active; -1
7,O=C(NC(=S)N1CCCCC1)c1cccs1,inactive; 0
8,Cc1cccc(C(=O)NC(=S)Nc2ccccc2C(F)(F)F)c1,inactive; 0
9,CC(C)NC(=S)NC(=O)c1ccc(Cl)cc1Cl,inactive; 0
10,CCOC(=O)c1sc(NC(=S)NC(=O)c2ccco2)nc1C,inactive; 0
11,Cc1ccc(C)c(NC(=S)NNC(=O)c2csc3c2CCCC3)c1,inactive; 0
12,C=CCn1c(=S)[nH]c2ccc(Br)cc2c1=O,inactive; 0
13,O=C(NC(=S)Nc1ccc(Oc2ccc(Cl)cc2)cc1)c1ccccc1,inactive; 0
14,Oc1c(C=NCc2ccncc2)sc2ccccc12,active; 2
15,CCc1ccc2c(c1)c(N=NC1=NC(=O)CS1)c(O)n2C,inactive; 0
16,CCc1nc(N2CCOCC2)c(C#N)c2c1CCCC2,active; 2
17,O=c1c(-c2ccccc2)nc(-c2ccccc2)cn1O,inactive; 0
18,O=[N+]([O-])c1ccc(/C=N/NC(=S)Nc2ccccc2F)o1,inactive; 0
19,O=C(NC(=S)N1CCN(Cc2ccccc2)CC1)c1ccccc1,inactive; 0
20,CCSc1ccccc1C(=O)Nc1cccnc1,inactive; 0
21,CCCc1ccc(C(=O)N2CCN(c3ccccc3OCC)CC2)cc1,inactive; 0
22,O=c1c2cc(Br)ccc2nc(-c2cccc(C(F)(F)F)c2)n1O,active; 1
23,COC(=O)c1sccc1NC(=O)CSc1ccccc1NS(=O)(=O)c1cc(Cl)ccc1Cl,inactive; 0
24,COC(=O)C(C)N(C(=O)c1cccc2ccccc12)c1c(C)cccc1C (stereo not given),inactive; 0

row,Structure (SMILES),outcome
1,CCCc1ccc(OCC(=O)NNC(=S)NC(=O)c2ccco2)cc1,inactive; 3
2,O=C(NC(=S)N1CCc2ccccc21)c1ccccc1Br,inactive; 0
3,CC(=O)c1c(C)[nH]c(C(=O)CSc2ncnc3sc(-c4ccccc4)cc23)c1C,inactive; 0
4,CSc1ccccc1NC(=O)Nc1ccc(Cl)cc1,inactive; 0
5,COC(=O)c1ccccc1NC(=S)NC(=O)COc1ccc(C)cc1,inactive; 0
6,CC(=O)c1c(N2CCCC2)[nH]c(-c2ccccc2)nc1=S,active; 2
7,O=C(c1ccco1)N1CCN(c2ncnc3scc(-c4cccs4)c23)CC1,active; 2
8,CCCCn1c(=S)[nH]c2c(oc3ccc(Cl)cc32)c1=O,inactive; 0
9,Cc1ccc(-c2cc(-c3ccccc3)[nH]c(=S)c2C#N)cc1,inactive; 0
10,COC(=O)c1sc(NC(=S)NC(=O)c2ccccc2)nc1C,inactive; 0
11,Fc1ccc(/C=N/n2c(-c3cccs3)n[nH]c2=S)cc1,inactive; 0
12,CC1(C)CC(=O)C2=C(C1)OC(/N=C/N1CCOCC1)=C(C#N)C2c1ccccc1 (stereo not given),inactive; 0
13,COc1cc(NC(=O)C(=O)NNC(=O)C2CCCCC2)c(OC)cc1Cl,inactive; 0
14,CC(Nc1ccc(Br)cn1)c1cc(Cl)ccc1O (stereo not given),inactive; 0
15,O=C1Nc2ccccc2C12OCC1(CO2)COC2(OC1)C(=O)Nc1ccccc12 (stereo not given),active; 2
16,Cc1cccc(C(=O)CC(=O)c2cc(Cl)ccc2O)c1,inactive; 0
17,CCOC(=O)c1c(NC(=O)CSc2nnc(-c3ccncc3)n2Cc2ccco2)sc(C(C)=O)c1C,inactive; 0
18,C=CCNC(=S)Nc1sc2c(c1C(=O)OCC)CC(C(C)C)OC2 (stereo not given),inactive; 0
19,CCC(Sc1ccc2nnc(-c3ccc(F)cc3)n2n1)C(=O)OC (stereo not given),inactive; 0
20,Fc1cccc2sc(Nc3nnc(-c4ccco4)o3)nc12,inactive; 0
21,COc1ccc2nc(/N=C/c3c(C)[nH]n(-c4ccc(C)cc4C)c3=O)sc2c1,inactive; 2
22,O=C(NC(Nc1nc2ccc([N+](=O)[O-])cc2s1)(C(F)(F)F)C(F)(F)F)c1ccccc1Cl,active; -1
